Screens: PubChem, several laboratories
An excerpt weighted towards active compounds, which were near 2.8% of everything screened.
NPY-Y2 PAM-ag: potentiates or activates human NPY-Y2 receptor | P49146 | cells expressing NPY-Y2, potentiator/agonist read-out | activation, % at 3.6 µM | 220,000 tested, 0.45% active | AID 1359; in the data active means activation above about 27%;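 further: cells stimulated with NPY near EC25 plus isoproterenol at EC100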
EP2 antag: blocks the human prostaglandin E2 receptor EP2. C6 glioma cells expressing human EP2, cAMP TR-FRET; cells stimulated with saturating PGE2. inhibition, % at 25 µM. AID 1422. P43116. 260,000 tested, 0.52% active;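 active means percent inhibition above 40 after rounding to a whole number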;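 further: rat C6 glioma host cells with rolipram phosphodiesterase inhibitor present; the protocol text gives 20 µM as final concentration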
EP2 modulator: modulators of human EP2 prostaglandin E2 receptor | P43116 | EP2-expressing cells, cAMP HTRF FRET, PGE2 co-stimulation | induction, % at 25 µM | 260,000 tested, 0.83% active | AID 940;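 active means compounds whose cAMP rise, as percent of the full-agonist control response, exceeds 60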;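 further: rat C6 glioma line stably carrying human EP2 under a CMV promoter; the protocol text gives 20 µM as final concentration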
NPY-Y1 antag: NPY-Y1 (human) receptor antagonism | inhibition, % at 3.6 µM | P25929 | HEK293-CNG Y1 cells, membrane potential fluorescence; NPY at EC95, then isoproterenol | 200,000 tested, 1% active;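 active means inhibition above the campaign mean inhibition of all tested compounds plus 3 SD, cut at about 20% in these data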
Target sequence (P25929 whole entry, looked up): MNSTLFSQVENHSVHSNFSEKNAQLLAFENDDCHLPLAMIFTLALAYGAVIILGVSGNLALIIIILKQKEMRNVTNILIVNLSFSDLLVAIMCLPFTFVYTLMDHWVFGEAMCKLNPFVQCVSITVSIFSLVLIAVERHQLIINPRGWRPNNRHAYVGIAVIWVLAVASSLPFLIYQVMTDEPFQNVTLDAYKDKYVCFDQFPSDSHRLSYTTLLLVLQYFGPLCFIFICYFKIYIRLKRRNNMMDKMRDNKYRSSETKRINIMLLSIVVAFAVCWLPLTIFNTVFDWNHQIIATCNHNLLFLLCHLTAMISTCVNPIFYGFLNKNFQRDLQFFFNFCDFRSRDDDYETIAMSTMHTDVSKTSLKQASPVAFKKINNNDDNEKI
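System: HEK293 cells with Y1 receptor plus CNG channel / Probe or stimulus: NPY 25 nM then isoproterenol 1 µM plus Ro 20-1724 25 µM / Compound: one concentration, 3.6 µM, in 0.4% DMSO / Schedule: compound incubation 1 h at room temperature, readout 45 min post-stimulation / Measured by: membrane potential fluorescence / Read-out: % inhibition of NPY effect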
NPY-Y1 PAM-ag: human NPY-Y1 potentiation or agonism, primary screen | activation, % at 3.6 µM | 220,000 tested, 0.37% active | NPY-Y1 expressing cells, potentiator/agonist activation | AID 1304 | P25929; in the data active means activation above about 33%, passing the limit was not always enough;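 further: cells stimulated with NPY at EC10 then isoproterenol at EC100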
NPY-Y2 antag: NPY-Y2 (human) receptor antagonism; NPY-Y2 expressing cells, antagonist mode; P49146; inhibition, % at 2.7 µM; 140,000 tested, 0.99% active; AID 793; in the data active means inhibition above about 17%
Hits are given with their value; 0 = inactive; - = not tested or not shown; ! = not active in a repeat.

SMILES | NPY-Y2 PAM-ag | EP2 antag | EP2 modulator | NPY-Y1 antag | NPY-Y1 PAM-ag | NPY-Y2 antag
CN(C)[C@H]1C(=O)C(C(=O)NCN2CCCC2)=C(O)[C@@]2(O)C(=O)C3=C(O)c4c(O)cccc4[C@](C)(O)[C@H]3C[C@H]12 | - | 44 | 0 | - | - | -
CCC(c1nnnn1C(C)(C)CC)N(Cc1ccco1)Cc1cc2cc(C)ccc2[nH]c1=O (stereo not drawn) | - | 0 | 89.5 | - | - | -
CCSc1nc2sc3c(c2c(=O)n1C)CCCC3 | - | 0 | 61 | - | - | -
CCn1cc(C(=O)N2C[C@H](C(=O)OC)[C@@H](c3ccc(F)cc3)C2)c(C)n1 | - | 0 | 0 | - | - | -
COc1ccc(N2C(=S)NC3c4cc(Cl)ccc4OC2(C)C3C(=O)N(C)C)cc1 (stereo not drawn) | 0 | 0 | 0 | 0 | 0 | -
O=S(=O)(c1ccc(Br)cc1)N1CCN(S(=O)(=O)c2ccc(Br)cc2)CC1 | - | 41.6 | 0 | - | - | -
COc1ccc(N2CCN(C(=O)CSc3ncnc4c3cnn4-c3ccccc3)CC2)cc1 | - | 0 | 0 | - | - | -
COc1ccc(CC(=O)N2CCC(n3nnc4ccccc4c3=O)CC2)cc1OC | - | 0 | 0 | - | - | -
COc1ccc(C2=NN(C(C)=O)C(c3ccc(OC)c(OC)c3)C2)c(OC(C)=O)c1 (stereo not drawn) | - | 0 | 0 | - | - | -
Cc1ccc(OCc2nn3c(-c4ccco4)nnc3s2)cc1 | 0 | 0 | 63 | 0 | 0 | 0
CCOC(=O)Cc1csc(NC(=O)CSc2nc(-c3ccccc3)c(C#N)c(=O)[nH]2)n1 | 0 | 0 | 0 | 20.7 | 0 | -
CC1(C)OC[C@@H]2O[C@H](n3cnc4c(N)nc(Cl)nc43)[C@H](OS(C)(=O)=O)[C@H]2O1 | - | 56 | 0 | - | - | -
CCCCCN=C(N)N/N=C/c1c[nH]c2ccc(OC)cc12 | - | 136! | 0 | - | - | -
COC(=O)c1cc2ccsc2n1CC(=O)N(C)c1ccccc1 | 0 | 0 | 0 | 0 | 0 | 0
CCc1ccc2nc3c(c(C(=O)O)c2c1)CCC3 | 0 | 0 | 0 | 0 | 0 | 0
Cc1ccc(NN2C(=O)C=C(c3ccccc3)C2=O)cc1 | 0 | 48.0 | 0 | 0 | 0 | -
CC1CC(C)CN(C(=O)Cn2ncc3cccn3c2=O)C1 (stereo not drawn) | - | 0 | 0 | - | - | -
O=C(Nc1ccc(-c2noc(CCc3ccccc3)n2)cc1)c1cccnc1 | 0 | 75.8 | 0 | 0 | 0 | 0
Cc1[nH][nH]c(=O)c1C(c1ccccc1[N+](=O)[O-])C(C#N)C#N (stereo not drawn) | 0 | 0 | 0 | 0 | 0 | -
CC(NCCCN(C)C)C(=O)N1CCCCCCC1 (stereo not drawn) | - | 0 | 0 | - | - | -
CC(C)(C)C(=O)/C=c1\[nH]c(=O)/c(=C\c2ccccc2F)s1 | 0 | 0 | 0 | 0 | 0 | -
CCOC(=O)C1CCCN(C(=O)c2cnn3c(C(F)(F)F)cc(-c4ccccc4)nc23)C1 (stereo not drawn) | 0 | 0 | 0 | 22.5 | 0 | 18.8
Cc1ccc(NN2C(=O)C=C(c3ccc(Cl)cc3)C2=O)cc1 | 0 | 40 | 0 | 0 | 0 | 0
COc1ccc(NC(=O)/C(Cl)=C(/Cl)S(=O)Cc2ccccc2Cl)cn1 (stereo not drawn) | 0 | 52 | 0 | 0 | 0 | -
CCn1c(N2CCC(C(=O)NC3CCCC3)CC2)nc2ccccc21 | - | - | 63 | - | - | -
SMILES | NPY-Y2 PAM-ag | EP2 antag | EP2 modulator | NPY-Y1 antag | NPY-Y1 PAM-ag | NPY-Y2 antag
Cc1cc(C)c(NC(=O)c2ccncc2)c(C)c1 | - | 0 | 0 | - | - | -
CCN(CC)S(=O)(=O)c1ccc(C(=O)Nc2cc3oc4ccccc4c3cc2OC)cc1 | 0 | 0 | 0 | 0 | 0 | 0
Cc1n[nH]c(=S)n1/N=C/c1cccc(OCc2ccccc2)c1 | 0 | 0 | 0 | 0 | 0 | -
O=C(Nc1ccccc1Cl)N(CCN1CCCC1)Cc1cc2cc3c(cc2[nH]c1=O)OCO3 | - | 0 | 0 | - | - | -
Cc1c(NC(=O)c2cccs2)cccc1-c1nc2ccccc2s1 | 27 | 0 | 0 | 0 | 46 | 0
COc1cc(OC)cc(C(=O)N2CCC(C(=O)Nc3ccc(C(C)C)cc3)CC2)c1 | - | 0 | 0 | - | - | -
Cc1ccc2ccccc2c1CSc1nc(N)nc2c1ncn2CC(C)C | - | 56.9 | 0 | - | - | -
Cc1cc2c(OCC(O)CNC(C)(C)C)cccc2[nH]1 (stereo not drawn) | 105 | 0 | 0 | 0 | 111 | 0
COc1ccccc1-c1ccc(SCc2ccc(C)cc2)nn1 | 0 | 0 | 0 | 21.3 | 0 | -
C=CCCCN(Cc1ccccc1)S(=O)(=O)c1ccccc1Br | - | 0 | 60.6 | - | - | -
CCc1ccc(OCC(=O)NC(NC(=S)Nc2ccccc2C)C(Cl)(Cl)Cl)cc1 (stereo not drawn) | 0 | 0 | 0 | 21.1 | 0 | 18.6
CCCCC1CCC(/C(N)=N/O)CC1 (stereo not drawn) | 0 | 0 | 0 | 0 | 0 | 0
